# Test results reported in ChEMBL document CHEMBL1275524, “Activities of antifungal agents against yeasts and filamentous fungi: assessment according to the methodology of the European Committee on Antimicrobial Susceptibility Testing” (2008).
# Experiments:
# Fusarium oxysporum [1] = assay: Antifungal activity against Fusarium oxysporum; assay type: functional
# Aspergillus niger = assay: Antifungal activity against Aspergillus niger; assay type: functional
# Trichosporon asahii = assay: Antifungal activity against Trichosporon asahii by EUCAST method; assay type: functional
# How it was run: (§1)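 Nonfermentative yeasts were tested by the EUCAST microdilution recommendations with one change: plates were sealed and agitated at 350 rpm and 30°C for 48 h.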
# Candida tropicalis = assay: Antifungal activity against Candida tropicalis; assay type: functional
# How it was run: (§2)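 Broth microdilution in flat-bottom plates in RPMI 1640 with 2% glucose; inoculum 0.5 × 105 to 2.5 × 10^5 CFU/ml. MICs were read spectrophotometrically at 24 h. AMB endpoint: ≥90% growth reduction vs drug-free control well. Azole and CPF endpoint: 50% reduction in optical density. MFC was taken as the lowest concentration giving 99% killing.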
# Cryptococcus gattii = assay: Antifungal activity against Cryptococcus neoformans var. gattii; assay type: functional, Cryptococcus bacillisporus
# How it was run: (§3)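 EUCAST yeast microdilution, modified for nonfermentative yeasts: plates were sealed and agitated at 350 rpm and 30°C for 48 h.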
# [2] = Antifungal activity against Cryptococcus neoformans var. neoformans by EUCAST method; assay type: functional; conditions: Cryptococcus deneoformans; how it was run: as §3
# [3] = Antifungal activity against Rhinocladiella aquaspersa; assay type: functional
# How it was run: (§4)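 Dematiaceous fungi were tested by the EUCAST spore-forming mold reference procedure: flat-bottom microdilution plates, RPMI 1640 plus 2% glucose, inoculum 2 × 105 to 5 × 10^5 CFU/ml. Endpoints were read visually at 24 and 48 h. Polyenes and azoles: 100% growth reduction vs drug-free control. CPF: minimum effective concentration. Run in duplicate and repeated twice.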
# Pichia kudriavzevii [4] = assay: Antifungal activity against Candida krusei; assay type: functional
# How it was run: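 EUCAST broth microdilution for yeasts in flat-bottom plates, RPMI 1640 with 2% glucose, inoculum 0.5 × 105 to 2.5 × 10^5 CFU/ml. […] MFC is the lowest concentration giving 99% killing.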
# Curvularia lunata [5] = assay: Antifungal activity against Curvularia lunata; assay type: functional
# Curvularia lunata [6] = assay: Antifungal activity against Curvularia lunata by EUCAST method; assay type: functional; how it was run: as §4
# Absidia [7] = assay: Antifungal activity against Absidia species by EUCAST method; assay type: functional
# Mucor hiemalis = assay: Antifungal activity against Mucor hiemalis; assay type: functional
# Rhizopus arrhizus = assay: Antifungal activity against Rhizopus oryzae; assay type: functional
# How it was run: (§5)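 Broth microdilution following the EUCAST reference procedure for spore-forming moulds, in flat-bottom plates with RPMI 1640 plus 2% glucose. Inoculum was 2 × 10^5 to 5 × 10^5 CFU/ml. MICs were read visually at 24 and 48 h as 100% growth reduction versus a drug-free control for polyenes and azoles. MEC was used for caspofungin. Tests were run in duplicate and repeated twice.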
# Aspergillus flavus = assay: Antifungal activity against Aspergillus flavus; assay type: functional
# Rhizomucor [8] = assay: Antifungal activity against Rhizomucor species by EUCAST method; assay type: functional; how it was run: as §5
# Lichtheimia corymbifera = assay: Antifungal activity against Absidia corymbifera by EUCAST method; assay type: functional
# [9] = system: Meyerozyma guilliermondii; assay: Antifungal activity against Candida guilliermondii by EUCAST method; assay type: functional; how it was run: as §2
# Rhizopus = assay: Antifungal activity against Rhizopus species by EUCAST method; assay type: functional; how it was run: as §5
# Fusarium oxysporum [10] = assay: Antifungal activity against Fusarium oxysporum by EUCAST method; assay type: functional
# Absidia [11] = assay: Antifungal activity against Absidia species; assay type: functional
# [12] = Antifungal activity against Rhizopus microsporus var. oligosporus; assay type: functional; how it was run: as §5
# Pichia kudriavzevii [13] = assay: Antifungal activity against Candida krusei by EUCAST method; assay type: functional; how it was run: as §2
# Trichosporon inkin = assay: Antifungal activity against Trichosporon inkin; assay type: functional; how it was run: as §1
# Candida parapsilosis = assay: Antifungal activity against Candida parapsilosis by EUCAST method; assay type: functional; conditions: Lodderomyces parapsilosis; how it was run: as §2
# Clavispora lusitaniae = assay: Antifungal activity against Candida lusitaniae; assay type: functional; how it was run: as §2
# Lomentospora prolificans = assay: Antifungal activity against Scedosporium prolificans; assay type: functional; how it was run: as §5
# Curvularia australiensis = assay: Antifungal activity against Bipolaris australiensis by EUCAST method; assay type: functional; how it was run: as §4
# Talaromyces marneffei = assay: Antifungal activity against Penicillium marneffei by EUCAST method; assay type: functional
# [14] = Antifungal activity against Rhizopus microsporus var. oligosporus by EUCAST method; assay type: functional; how it was run: as §5
# Aspergillus fumigatus = assay: Antifungal activity against Aspergillus fumigatus; assay type: functional
# Rhizomucor [15] = assay: Antifungal activity against Rhizomucor species; assay type: functional
# Penicillium sp. = assay: Antifungal activity against Penicillium species by EUCAST method; assay type: functional
# Mucor = assay: Antifungal activity against Mucor species; assay type: functional
# Nakaseomyces glabratus = assay: Antifungal activity against Candida glabrata by EUCAST method; assay type: functional; how it was run: as §2
# Geotrichum candidum = assay: Antifungal activity against Geotrichum candidum; assay type: functional
structure (smiles),measurement,setting,value
CC[C@@H]([C@H](C)O)n1ncn(-c2ccc(N3CCN(c4ccc(OC[C@@H]5CO[C@@](Cn6cncn6)(c6ccc(F)cc6F)C5)cc4)CC3)cc2)c1=O [POSACONAZOLE],MFC,Fusarium oxysporum [1],0.25 µg/mL
same,MFC,Aspergillus niger,1 µg/mL
same,MIC,Trichosporon asahii,6 µg/mL
same,MFC,Candida tropicalis,> 0.12 µg/mL
same,MFC,Cryptococcus gattii,0.125 µg/mL
same,MIC,[2],0.14 µg/mL
same,MFC,[3],0.125 µg/mL
same,MFC,Pichia kudriavzevii [4],0.5 µg/mL
same,MFC,Curvularia lunata [5],0.5 µg/mL
same,MIC,Curvularia lunata [6],0.25 µg/mL
same,MIC,Absidia [7],0.33 µg/mL
same,MFC,Mucor hiemalis,2 µg/mL
same,MFC,Rhizopus arrhizus,2 µg/mL
same,MFC,Aspergillus flavus,0.5 µg/mL
same,MIC,Rhizomucor [8],2.23 µg/mL
same,MIC,Lichtheimia corymbifera,0.29 µg/mL
same,MIC,[9],0.45 µg/mL
same,MIC,Rhizopus,0.78 µg/mL
same,MIC,Fusarium oxysporum [10],0.12 µg/mL
same,MFC,Absidia [11],0.5 µg/mL
same,MFC,[12],> 8 µg/mL
same,MIC,Pichia kudriavzevii [13],0.68 µg/mL
same,MFC,Trichosporon inkin,0.5 µg/mL
same,MIC,Candida parapsilosis,0.05 µg/mL
same,MFC,Clavispora lusitaniae,0.06 µg/mL
same,MFC,Lomentospora prolificans,> 8 µg/mL
same,MIC,Curvularia australiensis,0.12 µg/mL
same,MIC,Talaromyces marneffei,0.06 µg/mL
same,MIC,[14],5.33 µg/mL
same,MFC,Aspergillus fumigatus,0.5 µg/mL
same,MFC,Rhizomucor [15],> 2 µg/mL
same,MIC,Penicillium sp.,0.05 µg/mL
same,MFC,Mucor,2 µg/mL
same,MIC,Nakaseomyces glabratus,1.58 µg/mL
same,MFC,Geotrichum candidum,> 8 µg/mL
